# In ChEMBL document CHEMBL2413013, “Triplex-forming ability of oligonucleotides containing 1-aryl-1,2,3-triazole nucleobases linked via a two atom-length spacer” (Bioorg Med Chem, 2013):
# Legend:
# [1] = Binding affinity to hairpin double stranded DNA AT base pair in sodium cacodylate buffer at pH 6.8 assessed as triplex-forming ability measuring melting temperature after by UV melting experiment
# In short: (§1)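 TFO and hairpin dsDNA target, each strand at 1.89 μM final, in 10 mM sodium cacodylate (pH 6.8) with 100 mM KCl and 50 mM MgCl₂. Annealed in boiling water, then cooled slowly to 5 °C. Melting was followed at 260 nm from 5 to 90 °C at 0.5 °C/min. Tm was taken by the two-point average method, mean of three independent runs.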
# [2] = Binding affinity to hairpin double stranded DNA GC base pair in sodium cacodylate buffer at pH 6.8 assessed as triplex-forming ability measuring melting temperature after by UV melting experiment; in short: as §1
# [3] = Binding affinity to hairpin double stranded DNA CG base pair in sodium cacodylate buffer at pH 6.8 assessed as triplex-forming ability measuring melting temperature after by UV melting experiment; in short: as §1
# [4] = Binding affinity to hairpin double stranded DNA TA base pair in sodium cacodylate buffer at pH 6.8 assessed as triplex-forming ability measuring melting temperature after by UV melting experiment; in short: as §1
SMILES,Tm [1] [°C],Tm [2] [°C],Tm [3] [°C],Tm [4] [°C]
Cc1cn([C@H]2C[C@H](O[PH](OCCC#N)(OC[C@H]3O[C@@H](n4cc(C)c(=O)[nH]c4=O)C[C@@H]3O[PH](OCCC#N)(OC[C@H]3O[C@@H](n4cc(C)c(=O)[nH]c4=O)C[C@@H]3O[PH](OCCC#N)(OC[C@H]3O[C@@H](n4cc(C)c(=O)[nH]c4=O)C[C@@H]3O[PH](OCCC#N)(OC[C@H]3O[C@@H](n4cc(C)c(=O)[nH]c4=O)C[C@@H]3O[PH](OCCC#N)(OC(C)[C@H]3O[C@@H](n4ccc(N)nc4=O)C[C@@H]3O[PH](OCCC#N)(OC[C@H]3O[C@@H](n4cc(C)c(=O)[nH]c4=O)C[C@@H]3O[PH](OCCC#N)(OC[C@H]3O[C@@H](CCc4cn(-c5ccccc5C(N)=O)nn4)C[C@@H]3OP(=O)(O)OC[C@H]3O[C@@H](n4cc(C)c(=O)[nH]c4=O)C[C@@H]3O[PH](OCCC#N)(OC(C)[C@H]3O[C@@H](n4ccc(N)nc4=O)C[C@@H]3O[PH](OCCC#N)(OC[C@H]3O[C@@H](n4cc(C)c(=O)[nH]c4=O)C[C@@H]3O[PH](OCCC#N)(OC(C)[C@H]3O[C@@H](n4ccc(N)nc4=O)C[C@@H]3O[PH](OCCC#N)(OC[C@H]3O[C@@H](n4cc(C)c(=O)[nH]c4=O)C[C@@H]3O[PH](OCCC#N)(OC(C)[C@H]3O[C@@H](n4ccc(N)nc4=O)C[C@@H]3O[PH](OCCC#N)(OC[C@H]3O[C@@H](n4cc(C)c(=O)[nH]c4=O)C[C@@H]3O)N(C(C)C)C(C)C)N(C(C)C)C(C)C)N(C(C)C)C(C)C)N(C(C)C)C(C)C)N(C(C)C)C(C)C)N(C(C)C)C(C)C)N(C(C)C)C(C)C)N(C(C)C)C(C)C)N(C(C)C)C(C)C)N(C(C)C)C(C)C)N(C(C)C)C(C)C)N(C(C)C)C(C)C)N(C(C)C)C(C)C)[C@@H](CO)O2)c(=O)[nH]c1=O (stereo not given in full),16,19,20,18
Cc1cn([C@H]2C[C@H](O[PH](OCCC#N)(OC[C@H]3O[C@@H](n4cc(C)c(=O)[nH]c4=O)C[C@@H]3O[PH](OCCC#N)(OC[C@H]3O[C@@H](n4cc(C)c(=O)[nH]c4=O)C[C@@H]3O[PH](OCCC#N)(OC[C@H]3O[C@@H](n4cc(C)c(=O)[nH]c4=O)C[C@@H]3O[PH](OCCC#N)(OC[C@H]3O[C@@H](n4cc(C)c(=O)[nH]c4=O)C[C@@H]3O[PH](OCCC#N)(OC(C)[C@H]3O[C@@H](N4C=CC(N)=N[C@@H]4O)C[C@@H]3O[PH](OCCC#N)(OC[C@H]3O[C@@H](n4cc(C)c(=O)[nH]c4=O)C[C@@H]3O[PH](OCCC#N)(OC[C@H]3O[C@@H](OCc4cn(-c5cccc(C(N)=O)c5)nn4)C[C@@H]3OP(=O)(O)OC[C@H]3O[C@@H](n4cc(C)c(=O)[nH]c4=O)C[C@@H]3O[PH](OCCC#N)(OC(C)[C@H]3O[C@@H](n4ccc(N)nc4=O)C[C@@H]3O[PH](OCCC#N)(OC[C@H]3O[C@@H](n4cc(C)c(=O)[nH]c4=O)C[C@@H]3O[PH](OCCC#N)(OC(C)[C@H]3O[C@@H](n4ccc(N)nc4=O)C[C@@H]3O[PH](OCCC#N)(OC[C@H]3O[C@@H](n4cc(C)c(=O)[nH]c4=O)C[C@@H]3O[PH](OCCC#N)(OC(C)[C@H]3O[C@@H](n4ccc(N)nc4=O)C[C@@H]3O[PH](OCCC#N)(OC[C@H]3O[C@@H](n4cc(C)c(=O)[nH]c4=O)C[C@@H]3O)N(C(C)C)C(C)C)N(C(C)C)C(C)C)N(C(C)C)C(C)C)N(C(C)C)C(C)C)N(C(C)C)C(C)C)N(C(C)C)C(C)C)N(C(C)C)C(C)C)N(C(C)C)C(C)C)N(C(C)C)C(C)C)N(C(C)C)C(C)C)N(C(C)C)C(C)C)N(C(C)C)C(C)C)N(C(C)C)C(C)C)[C@@H](CO)O2)c(=O)[nH]c1=O (stereo not given in full),19,20,23,19
Cc1cn([C@H]2C[C@H](O[PH](OCCC#N)(OC[C@H]3O[C@@H](n4cc(C)c(=O)[nH]c4=O)C[C@@H]3O[PH](OCCC#N)(OC[C@H]3O[C@@H](n4cc(C)c(=O)[nH]c4=O)C[C@@H]3O[PH](OCCC#N)(OC[C@H]3O[C@@H](n4cc(C)c(=O)[nH]c4=O)C[C@@H]3O[PH](OCCC#N)(OC[C@H]3O[C@@H](n4cc(C)c(=O)[nH]c4=O)C[C@@H]3O[PH](OCCC#N)(OC(C)[C@H]3O[C@@H](n4ccc(N)nc4=O)C[C@@H]3O[PH](OCCC#N)(OC[C@H]3O[C@@H](n4cc(C)c(=O)[nH]c4=O)C[C@@H]3O[PH](OCCC#N)(OC[C@H]3O[C@@H](OCc4cn(-c5cccc(NC(N)=O)c5)nn4)C[C@@H]3OP(=O)(O)OC[C@H]3O[C@@H](n4cc(C)c(=O)[nH]c4=O)C[C@@H]3O[PH](OCCC#N)(OC(C)[C@H]3O[C@@H](n4ccc(N)nc4=O)C[C@@H]3O[PH](OCCC#N)(OC[C@H]3O[C@@H](n4cc(C)c(=O)[nH]c4=O)C[C@@H]3O[PH](OCCC#N)(OC(C)[C@H]3O[C@@H](n4ccc(N)nc4=O)C[C@@H]3O[PH](OCCC#N)(OC[C@H]3O[C@@H](n4cc(C)c(=O)[nH]c4=O)C[C@@H]3O[PH](OCCC#N)(OC(C)[C@H]3O[C@@H](n4ccc(N)nc4=O)C[C@@H]3O[PH](OCCC#N)(OC[C@H]3O[C@@H](n4cc(C)c(=O)[nH]c4=O)C[C@@H]3O)N(C(C)C)C(C)C)N(C(C)C)C(C)C)N(C(C)C)C(C)C)N(C(C)C)C(C)C)N(C(C)C)C(C)C)N(C(C)C)C(C)C)N(C(C)C)C(C)C)N(C(C)C)C(C)C)N(C(C)C)C(C)C)N(C(C)C)C(C)C)N(C(C)C)C(C)C)N(C(C)C)C(C)C)N(C(C)C)C(C)C)[C@@H](CO)O2)c(=O)[nH]c1=O (stereo not given in full),21,23,25,23

# Results, then the molecule that gave them:
Tm [1] [°C],Tm [2] [°C],Tm [3] [°C],Tm [4] [°C],SMILES
21,20,24,22,Cc1cn([C@H]2C[C@H](O[PH](OCCC#N)(OC[C@H]3O[C@@H](n4cc(C)c(=O)[nH]c4=O)C[C@@H]3O[PH](OCCC#N)(OC[C@H]3O[C@@H](n4cc(C)c(=O)[nH]c4=O)C[C@@H]3O[PH](OCCC#N)(OC[C@H]3O[C@@H](n4cc(C)c(=O)[nH]c4=O)C[C@@H]3O[PH](OCCC#N)(OC[C@H]3O[C@@H](n4cc(C)c(=O)[nH]c4=O)C[C@@H]3O[PH](OCCC#N)(OC(C)[C@H]3O[C@@H](n4ccc(N)nc4=O)C[C@@H]3O[PH](OCCC#N)(OC[C@H]3O[C@@H](n4cc(C)c(=O)[nH]c4=O)C[C@@H]3O[PH](OCCC#N)(OC[C@H]3O[C@@H](CCc4cn(-c5ccccc5)nn4)C[C@@H]3OP(=O)(O)OC[C@H]3O[C@@H](n4cc(C)c(=O)[nH]c4=O)C[C@@H]3O[PH](OCCC#N)(OC(C)[C@H]3O[C@@H](n4ccc(N)nc4=O)C[C@@H]3O[PH](OCCC#N)(OC[C@H]3O[C@@H](n4cc(C)c(=O)[nH]c4=O)C[C@@H]3O[PH](OCCC#N)(OC(C)[C@H]3O[C@@H](n4ccc(N)nc4=O)C[C@@H]3O[PH](OCCC#N)(OC[C@H]3O[C@@H](n4cc(C)c(=O)[nH]c4=O)C[C@@H]3O[PH](OCCC#N)(OC(C)[C@H]3O[C@@H](n4ccc(N)nc4=O)C[C@@H]3O[PH](OCCC#N)(OC[C@H]3O[C@@H](n4cc(C)c(=O)[nH]c4=O)C[C@@H]3O)N(C(C)C)C(C)C)N(C(C)C)C(C)C)N(C(C)C)C(C)C)N(C(C)C)C(C)C)N(C(C)C)C(C)C)N(C(C)C)C(C)C)N(C(C)C)C(C)C)N(C(C)C)C(C)C)N(C(C)C)C(C)C)N(C(C)C)C(C)C)N(C(C)C)C(C)C)N(C(C)C)C(C)C)N(C(C)C)C(C)C)[C@@H](CO)O2)c(=O)[nH]c1=O (stereo not given in full)
22,22,25,25,Cc1cn([C@H]2C[C@H](O[PH](OCCC#N)(OC[C@H]3O[C@@H](n4cc(C)c(=O)[nH]c4=O)C[C@@H]3O[PH](OCCC#N)(OC[C@H]3O[C@@H](n4cc(C)c(=O)[nH]c4=O)C[C@@H]3O[PH](OCCC#N)(OC[C@H]3O[C@@H](n4cc(C)c(=O)[nH]c4=O)C[C@@H]3O[PH](OCCC#N)(OC[C@H]3O[C@@H](n4cc(C)c(=O)[nH]c4=O)C[C@@H]3O[PH](OCCC#N)(OC(C)[C@H]3O[C@@H](n4ccc(N)nc4=O)C[C@@H]3O[PH](OCCC#N)(OC[C@H]3O[C@@H](n4cc(C)c(=O)[nH]c4=O)C[C@@H]3O[PH](OCCC#N)(OC[C@H]3O[C@@H](CCc4cn(-c5cccc(C(N)=O)c5)nn4)C[C@@H]3OP(=O)(O)OC[C@H]3O[C@@H](n4cc(C)c(=O)[nH]c4=O)C[C@@H]3O[PH](OCCC#N)(OC(C)[C@H]3O[C@@H](n4ccc(N)nc4=O)C[C@@H]3O[PH](OCCC#N)(OC[C@H]3O[C@@H](n4cc(C)c(=O)[nH]c4=O)C[C@@H]3O[PH](OCCC#N)(OC(C)[C@H]3O[C@@H](n4ccc(N)nc4=O)C[C@@H]3O[PH](OCCC#N)(OC[C@H]3O[C@@H](n4cc(C)c(=O)[nH]c4=O)C[C@@H]3O[PH](OCCC#N)(OC(C)[C@H]3O[C@@H](n4ccc(N)nc4=O)C[C@@H]3O[PH](OCCC#N)(OC[C@H]3O[C@@H](n4cc(C)c(=O)[nH]c4=O)C[C@@H]3O)N(C(C)C)C(C)C)N(C(C)C)C(C)C)N(C(C)C)C(C)C)N(C(C)C)C(C)C)N(C(C)C)C(C)C)N(C(C)C)C(C)C)N(C(C)C)C(C)C)N(C(C)C)C(C)C)N(C(C)C)C(C)C)N(C(C)C)C(C)C)N(C(C)C)C(C)C)N(C(C)C)C(C)C)N(C(C)C)C(C)C)[C@@H](CO)O2)c(=O)[nH]c1=O (stereo not given in full)
